Laboratory results from ChEMBL document CHEMBL1177889, “Synthesis of novel peptidomimetics as inhibitors of protozoan cysteine proteases falcipain-2 and rhodesain” (Eur J Med Chem, 2010).

Key:
[1] = target: T1, Falcipain 2 (Plasmodium falciparum) (UniProt Q9N6S8); assay: Inhibition of Plasmodium falciparum falcipain-2 at 30 uM after 10 to 15 min
T1 sequence (whole entry): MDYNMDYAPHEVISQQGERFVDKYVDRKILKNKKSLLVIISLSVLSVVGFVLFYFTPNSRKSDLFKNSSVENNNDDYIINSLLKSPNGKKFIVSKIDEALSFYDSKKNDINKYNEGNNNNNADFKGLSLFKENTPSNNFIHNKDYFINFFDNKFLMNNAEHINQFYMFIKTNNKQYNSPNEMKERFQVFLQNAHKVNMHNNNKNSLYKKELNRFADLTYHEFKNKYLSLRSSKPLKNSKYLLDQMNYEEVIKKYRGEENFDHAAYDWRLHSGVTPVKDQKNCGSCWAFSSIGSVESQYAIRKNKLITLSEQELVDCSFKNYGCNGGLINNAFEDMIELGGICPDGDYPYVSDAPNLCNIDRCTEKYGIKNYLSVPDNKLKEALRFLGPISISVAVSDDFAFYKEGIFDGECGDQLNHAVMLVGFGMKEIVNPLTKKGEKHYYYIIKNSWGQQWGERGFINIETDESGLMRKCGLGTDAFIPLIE
Procedure, shortened: (§1)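 Single-concentration screen with Cbz-Phe-Arg-AMC at 40 µM (FP-2) or 10 µM (rhodesain). Hydrolysis product release read continuously over 10 min. DMSO served as negative control and E-64 as positive control. Inhibition expressed as percent versus DMSO.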

[2] = system: Plasmodium falciparum; assay: Antiplasmodial activity against Plasmodium falciparum FCBR infected in human RBC; assay type: functional, organism-based; conditions: FCBR/Columbia
[3] = target: T2, Falcipain 2 (Plasmodium falciparum, UniProt Q9N6S8); assay: Inhibition of Plasmodium falciparum falcipain-2 after 10 to 15 min
T2 sequence (Q9N6S8 whole entry): T1 sequence (whole entry)
Procedure, shortened: (§2)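 Recombinant enzymes, FP-2 expressed in E. coli. Run in 50 mM sodium acetate pH 5.5 with 10 mM DTT. Substrate Cbz-Phe-Arg-AMC at 40 µM for FP-2 and 10 µM for rhodesain. Fluorescence (ex 365/em 460) followed continuously for 10–15 min at room temperature. Kiapp taken from Dixon plots and corrected to Ki using Km 21.5 µM (FP-2) or 0.9 µM (rhodesain). Each assay run twice.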

[4] = target: Rhodesain (Trypanosoma brucei rhodesiense) (UniProt Q95PM0); assay: Inhibition of Trypanosoma brucei rhodesiense rhodesain at 100 uM after 10 to 15 mins; procedure, shortened: as §1
Rhodesain (Trypanosoma brucei rhodesiense), sequence (Q95PM0 1-450): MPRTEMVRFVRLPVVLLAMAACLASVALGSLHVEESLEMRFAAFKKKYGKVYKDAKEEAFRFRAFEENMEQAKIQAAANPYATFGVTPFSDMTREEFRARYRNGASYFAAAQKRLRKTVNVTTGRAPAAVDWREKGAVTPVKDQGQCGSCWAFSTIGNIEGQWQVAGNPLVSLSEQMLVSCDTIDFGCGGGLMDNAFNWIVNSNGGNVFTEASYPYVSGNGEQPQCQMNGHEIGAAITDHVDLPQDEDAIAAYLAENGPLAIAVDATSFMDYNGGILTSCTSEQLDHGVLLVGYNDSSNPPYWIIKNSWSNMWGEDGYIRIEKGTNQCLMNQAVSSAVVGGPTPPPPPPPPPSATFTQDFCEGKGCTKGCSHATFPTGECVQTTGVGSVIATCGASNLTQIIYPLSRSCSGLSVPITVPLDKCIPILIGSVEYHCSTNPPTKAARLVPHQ

[5] = target: Rhodesain (Trypanosoma brucei rhodesiense, UniProt Q95PM0); assay: Inhibition of Trypanosoma brucei rhodesiense rhodesain after 10 to 15 mins; procedure, shortened: as §2
Rhodesain, sequence (Q95PM0 whole entry): as the sequence (Q95PM0 1-450) above

[6] = system: Trypanosoma brucei brucei; assay: Antitrypanosomal activity against Trypanosoma brucei brucei TC 221 after 48 hrs by alamar blue assay; conditions: TC 221, 48 h

| Compound | inhibition [1] | IC50 [2] | Ki [3] | inhibition [4] | Ki [5] | IC50 [6] |
| --- | --- | --- | --- | --- | --- | --- |
| CC(C)(C)S[C@@H]1OC(=O)C[C@@H]1NC(=O)CN1C(=O)[C@@H](COC(=O)Nc2ccc(Cl)cc2C(F)(F)F)N=C(c2ccccc2)c2ccccc21 | < 30% | – | – | – | – | – |
| O=C(CN1C(=O)[C@@H](COC(=O)Nc2ccc(Cl)cc2C(F)(F)F)N=C(c2ccccc2)c2ccccc21)N[C@H]1CC(=O)OC1O (some centres not stated) | – | > 100 µM | 4 µM | 30% | – | – |
| CC(C)(C)S[C@H]1OC(=O)C[C@@H]1NC(=O)CN1C(=O)[C@@H](COC(=O)Nc2ccc(Cl)cc2C(F)(F)F)N=C(c2ccccc2)c2ccccc21 | > 50% | 28.5 µM | 8.2 µM | – | 0.7 µM | 14.2 µM |
| NCCCC(N)(C(=O)O)C(F)F (configuration not stated) [EFLORNITHINE] | – | – | – | – | – | 22.9 µM |
| O=C(CN1C(=O)[C@@H](COC(=O)Nc2ccc(Cl)cc2C(F)(F)F)N=C(c2ccccc2)c2ccccc21)N[C@H]1CC(=O)O[C@H]1OCc1ccccc1 | < 30% | – | – | – | – | – |
| CC(C)C[C@H](NC(=O)[C@H]1O[C@@H]1C(=O)O)C(=O)NCCCCN=C(N)N [E-64] | – | 9.3 µM | 40.3 µM | – | – | – |
| O=C(CN1C(=O)[C@@H](COC(=O)Nc2ccc(Cl)cc2C(F)(F)F)N=C(c2ccccc2)c2ccccc21)N[C@H]1CC(=O)O[C@@H]1OCc1ccccc1 | > 50% | 49.5 µM | 8.9 µM | – | 0.8 µM | – |
